Reference: publication PMC3277286 (Journal of Medicinal Chemistry, 2012)

Assays:
human ΔF508-CFTR [1] = molecular target: T1, human ΔF508-CFTR (Homo sapiens, UniProt P13569, DEL508-508); assay type: cell-based; settings: summary in text of corrector and potentiator assays in ΔF508-CFTR FRT cells
How it was run: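 FRT cells coexpressing human ΔF508-CFTR and YFP-H148Q/I152L were grown 18–24 h at 37 °C, then rescued 18–24 h at 27 °C. After a PBS wash, they got 20 μM forskolin with test compound (0–50 μM final, eight concentrations) for 10 min. I⁻ influx was recorded over 2 s baseline plus 12 s after iodide addition, rate by exponential regression. Controls were DMSO and genistein. Runs were in triplicate; EC50/Vmax came from a 4-parameter logistic fit.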

human ΔF508-CFTR [2] = molecular target: T1, human ΔF508-CFTR; test: ΔF508-CFTR corrector activity, fluorescence plate-reader iodide influx assay; assay type: cell-based; settings: summary in text of corrector and potentiator assays in ΔF508-CFTR FRT cells
How it was run: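 FRT cells stably coexpressing human ΔF508-CFTR and YFP-H148Q/I152L were grown 24 h at 37 °C, then given test compound for 16–20 h at eight concentrations (maximum 25 μM). After a PBS wash, they got 20 μM forskolin plus 50 μM genistein for 20 min. Iodide influx was read as YFP quenching after Cl-to-I replacement (137 mM), fitted exponentially. Runs were in triplicate; EC50/Vmax came from a 4-parameter logistic fit.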

| Structure (SMILES) | Activity class from function studies (potentiator) (human ΔF508-CFTR [1]) | Activity class from function studies (corrector / dual) (human ΔF508-CFTR [2]) |
| --- | --- | --- |
| Cc1cc(C)c2cc(C#N)c(NCCNC(=O)c3ccccn3)nc2c1 [CoPo 16, N-(2-((3-Cyano-5,7-dimethylquinolin-2-yl)amino)ethyl)picolinamide] | potentiator-only activity | – |
| Cc1cc(C)c2cc(C#N)c(NCCNC(=O)c3ccccc3)nc2c1 [CoPo 19, N-(2-((3-Cyano-5,7-dimethylquinolin-2-yl)amino)ethyl)benzamide] | potentiator-only activity | – |
| Cc1cc(C)c2cc(C#N)c(NCCNC(=O)c3cnccn3)nc2c1 [CoPo 22, N-(2-((3-Cyano-5,7-dimethylquinolin-2-yl)amino)ethyl)pyrazine-2-carboxamide] | – | corrector-only activity |
| COc1ccccc1C(=O)NCCCNc1nc2cc(C)cc(C)c2cc1C#N [CoPo 31, N-(3-(3-Cyano-5,7-dimethylquinolin-2-ylamino)propyl)-2-methoxybenzamide] | potentiator-only activity | – |
| Cc1cc(C)c2cc(C#N)c(NCCCNC(=O)c3ccccn3)nc2c1 [CoPo 34, N-(3-(3-Cyano-5,7-dimethylquinolin-2-ylamino)propyl)picolinamide] | potentiator-only activity | – |
